Experiments:
Format in all cases: functional
[1] = Growth inhibition of human MOLT4 cells after 48 hrs by SRB assay; settings: MOLT-4, 48 h
Summary of the method: (§1)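 NCI-60 panel screen. Cells exposed for 48 h to five concentrations (10−4, 10−5, 10−6, 10−7 and 10−8 M). Sulforhodamine B optical density is read just before compound addition (time zero) and after 48 h, for both treated and vehicle-control wells. Percent growth is calculated against control. GI50 is the concentration giving a 50% reduction in net cell growth relative to cell numbers on day 0.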

[2] = Growth inhibition of human Hs578T cells after 48 hrs by SRB assay; settings: Hs-578T; summary of the method: as §1
[3] = Growth inhibition of human SF295 cells after 48 hrs by SRB assay; settings: SF-295, 48 h; summary of the method: as §1
MDA-MB-468 = test: Growth inhibition of human MDA-MB-468 cells after 48 hrs by SRB assay; settings: MDA-MB-468, 48 h; summary of the method: as §1
[4] = Growth inhibition of human HOP92 cells after 48 hrs by SRB assay; settings: HOP-92, 48 h; summary of the method: as §1
786-0 = test: Growth inhibition of human 786-0 cells after 48 hrs by SRB assay; settings: 786-0, 48 h; summary of the method: as §1
UACC-62 = test: Growth inhibition of human UACC62 cells after 48 hrs by SRB assay; settings: UACC-62, 48 h
Summary of the method: (§2)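 NCI-60 panel cells; preliminary single-dose screen at 10−5 M, then five-dose testing at 10−4 to 10−8 M (tenfold steps) with 48 h exposure. SRB-stained optical density read before compound addition (time zero), after 48 h with compound, and with vehicle control. Percent growth is calculated against control. GI50 is the concentration giving 50% reduction in net growth relative to day-0 cell number.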

CAKI-1 = test: Growth inhibition of human Caki1 cells after 48 hrs by SRB assay; settings: CAKI-1, 48 h; summary of the method: as §1
IGROV-1 = test: Growth inhibition of human IGROV1 cells after 48 hrs by SRB assay; settings: IGROV-1, 48 h; summary of the method: as §1
[5] = Growth inhibition of human HCC2998 cells after 48 hrs by SRB assay; settings: HCC 2998, 48 h; summary of the method: as §1
NCI-H23 = test: Growth inhibition of human NCI-H23 cells after 48 hrs by SRB assay; settings: NCI-H23, 48 h; summary of the method: as §1
SK-OV-3 = test: Growth inhibition of human SKOV3 cells after 48 hrs by SRB assay; settings: SK-OV-3, 48 h; summary of the method: as §1
HOP-62 = test: Growth inhibition of human HOP62 cells after 48 hrs by SRB assay; settings: HOP-62, 48 h; summary of the method: as §1
[6] = Growth inhibition of human BT549 cells after 48 hrs by SRB assay; settings: BT-549, 48 h; summary of the method: as §1
KM12 = test: Growth inhibition of human KM12 cells after 48 hrs by SRB assay; settings: KM12, 48 h; summary of the method: as §1
NCI-H226 = test: Growth inhibition of human NCI-H226 cells after 48 hrs by SRB assay; settings: NCI-H226, 48 h; summary of the method: as §1
MDA-MB-435 = test: Growth inhibition of human MDA-MB-435 cells after 48 hrs by SRB assay; settings: MDA-MB-435, 48 h; summary of the method: as §1
SNB-19 = test: Growth inhibition of human SNB19 cells after 48 hrs by SRB assay; settings: SNB-19, 48 h; summary of the method: as §1
NCI-H522 = test: Growth inhibition of human NCI-H522 cells after 48 hrs by SRB assay; settings: NCI-H522, 48 h; summary of the method: as §1
Malme-3M = test: Growth inhibition of human MALME-3M cells after 48 hrs by SRB assay; summary of the method: as §1
A498 = test: Growth inhibition of human A498 cells after 48 hrs by SRB assay; settings: A498, 48 h; summary of the method: as §1
SW-620 = test: Growth inhibition of human SW620 cells after 48 hrs by SRB assay; settings: SW-620, 48 h; summary of the method: as §2
UO-31 = test: Growth inhibition of human UO31 cells after 48 hrs by SRB assay; settings: UO-31, 48 h; summary of the method: as §2
DU-145 = test: Growth inhibition of human DU145 cells after 48 hrs by SRB assay; settings: DU-145, 48 h; summary of the method: as §1
MCF7 = test: Growth inhibition of human MCF7 cells after 48 hrs by SRB assay; settings: MCF7, 48 h; summary of the method: as §1
HL-60(TB) = test: Growth inhibition of human HL-60(TB) cells after 48 hrs by SRB assay; settings: HL-60, 48 h
Summary of the method: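 NCI-60 panel screen: cells were exposed to test agent at five concentrations (10−4, 10−5, 10−6, 10−7 and 10−8 M) for 48 h. Sulforhodamine B optical density was read at time zero and after exposure to compound or vehicle control, and growth percentage versus control was calculated. GI50 was taken as the concentration giving a 50% reduction in net cell growth relative to day 0 cell numbers.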

SK-MEL-2 = test: Growth inhibition of human SK-MEL-2 cells after 48 hrs by SRB assay; settings: SK-MEL-2, 48 h; summary of the method: as §1
SF-268 = test: Growth inhibition of human SF268 cells after 48 hrs by SRB assay; settings: SF-268, 48 h; summary of the method: as §1
TK-10 = test: Growth inhibition of human TK10 cells after 48 hrs by SRB assay; settings: TK-10, 48 h; summary of the method: as §2
SNB-75 = test: Growth inhibition of human SNB75 cells after 48 hrs by SRB assay; settings: SNB-75, 48 h; summary of the method: as §2
HCT-15 = test: Growth inhibition of human HCT15 cells after 48 hrs by SRB assay; settings: HCT-15, 48 h; summary of the method: as §1
SR = test: Growth inhibition of human SR cells after 48 hrs by SRB assay; summary of the method: as §2
OVCAR-3 = test: Growth inhibition of human OVCAR3 cells after 48 hrs by SRB assay; settings: OVCAR-3, 48 h; summary of the method: as §1
U-251 = test: Growth inhibition of human U251 cells after 48 hrs by SRB assay; settings: U-251, 48 h; summary of the method: as §2
[7] = Growth inhibition of human LOXIMVI cells after 48 hrs by SRB assay; settings: LOX IMVI; summary of the method: as §1
SK-MEL-5 = test: Growth inhibition of human SK-MEL-5 cells after 48 hrs by SRB assay; settings: SK-MEL-5, 48 h; summary of the method: as §1
PC-3 = test: Growth inhibition of human PC3 cells after 48 hrs by SRB assay; settings: PC-3, 48 h; summary of the method: as §1
HT-29 = test: Growth inhibition of human HT-29 cells after 48 hrs by SRB assay; settings: HT-29, 48 h; summary of the method: as §1
K562 = test: Growth inhibition of human K562 cells after 48 hrs by SRB assay; settings: K562, 48 h; summary of the method: as §1
OVCAR-8 = test: Growth inhibition of human OVCAR8 cells after 48 hrs by SRB assay; settings: OVCAR-8, 48 h; summary of the method: as §1
MDA-MB-231 = test: Growth inhibition of human MDA-MB-231/ATCC cells after 48 hrs by SRB assay; settings: MDA-MB-231, 48 h; summary of the method: as §1
[8] = Growth inhibition of human RXF393 cells after 48 hrs by SRB assay; settings: RXF 393, 48 h; summary of the method: as §1
[9] = Growth inhibition of human SF539 cells after 48 hrs by SRB assay; settings: SF-539, 48 h; summary of the method: as §1
[10] = Growth inhibition of human COLO205 cells after 48 hrs by SRB assay; settings: COLO 205, 48 h; summary of the method: as §1
[11] = Growth inhibition of human RPMI8226 cells after 48 hrs by SRB assay; settings: RPMI-8226, 48 h; summary of the method: as §1
[12] = Growth inhibition of human NCI-ADR-RES cells after 48 hrs by SRB assay; summary of the method: as §1
ACHN = test: Growth inhibition of human ACHN cells after 48 hrs by SRB assay; summary of the method: as §1
M14 = test: Growth inhibition of human M14 cells after 48 hrs by SRB assay; settings: M14, 48 h; summary of the method: as §1
SK-MEL-28 = test: Growth inhibition of human SK-MEL-28 cells after 48 hrs by SRB assay; settings: SK-MEL-28, 48 h; summary of the method: as §1
CCRF-CEM = test: Growth inhibition of human CCRF-CEM cells after 48 hrs by SRB assay; summary of the method: as §1
A549 = test: Growth inhibition of human A549/ATCC cells after 48 hrs by SRB assay; settings: A549, 48 h; summary of the method: as §1
NCI-H460 = test: Growth inhibition of human NCI-H460 cells after 48 hrs by SRB assay; settings: NCI-H460, 48 h; summary of the method: as §1
OVCAR-4 = test: Growth inhibition of human OVCAR4 cells after 48 hrs by SRB assay; settings: OVCAR-4, 48 h; summary of the method: as §1
HCT-116 = test: Growth inhibition of human HCT116 cells after 48 hrs by SRB assay; settings: HCT-116, 48 h; summary of the method: as §1
OVCAR-5 = test: Growth inhibition of human OVCAR5 cells after 48 hrs by SRB assay; settings: OVCAR-5, 48 h; summary of the method: as §1
SN12C = test: Growth inhibition of human SN12C cells after 48 hrs by SRB assay; summary of the method: as §1

COc1cc(/C=C/c2cc3ccccc3[nH]2)cc(OC)c1OC
GI50 [1]: 854 nM
GI50 [2]: 257 nM
GI50 [3]: 311 nM
GI50 (MDA-MB-468): 285 nM
GI50 [4]: 201 nM
GI50 (786-0): 802 nM
GI50 (UACC-62): 465 nM
GI50 (CAKI-1): 382 nM
GI50 (IGROV-1): 504 nM
GI50 [5]: 2250 nM
GI50 (NCI-H23): 677 nM
GI50 (SK-OV-3): 676 nM
GI50 (HOP-62): 933 nM
GI50 [6]: 938 nM
GI50 (KM12): 436 nM
GI50 (NCI-H226): 559 nM
GI50 (MDA-MB-435): 150 nM
GI50 (SNB-19): 461 nM
GI50 (NCI-H522): 294 nM
GI50 (Malme-3M): 388 nM
GI50 (A498): 281 nM
GI50 (SW-620): 333 nM
GI50 (UO-31): 172 nM
GI50 (DU-145): 384 nM
GI50 (MCF7): 395 nM
GI50 (HL-60(TB)): 347 nM
GI50 (SK-MEL-2): 426 nM
GI50 (SF-268): 708 nM
GI50 (TK-10): 21600 nM
GI50 (SNB-75): 329 nM
GI50 (HCT-15): 469 nM
GI50 (SR): 241 nM
GI50 (OVCAR-3): 234 nM
GI50 (U-251): 442 nM
GI50 [7]: 664 nM
GI50 (SK-MEL-5): 305 nM
GI50 (PC-3): 381 nM
GI50 (HT-29): 335 nM
GI50 (K562): 393 nM
GI50 (OVCAR-8): 587 nM
GI50 (MDA-MB-231): 1300 nM
GI50 [8]: 275 nM
GI50 [9]: 231 nM
GI50 [10]: 343 nM
GI50 [11]: 388 nM
GI50 [12]: 365 nM
GI50 (ACHN): 620 nM
GI50 (M14): 332 nM
GI50 (SK-MEL-28): 944 nM
GI50 (CCRF-CEM): 368 nM
GI50 (A549): 624 nM
GI50 (NCI-H460): 374 nM
GI50 (OVCAR-4): 691 nM
GI50 (HCT-116): 534 nM
GI50 (OVCAR-5): 963 nM
GI50 (SN12C): 1640 nM
